The test system of data set [1] is RAW264.7. The data set can be described thus: Anti-inflammatory activity against mouse RAW264.7 cells assessed as inhibition of LPS-stimulated NO production after 18 hrs by Griess reagent based assay. In kind it is functional, cell-based. To be noted: RAW264.7, 18 h. Put shortly: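 RAW264.7 cells were seeded at 2 × 10^5 cells/well in RPMI 1640 with 10% FBS (37 °C, 5% CO2) and preincubated 24 h. They were then exposed 18 h to serial dilutions up to 25 μM (DMSO stock diluted in medium) with LPS 1 μg/mL. Supernatant was mixed 1:1 with Griess reagent for 5 min, and absorbance was read at 570 nm, in triplicate. MG-132 served as positive control.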

Data set [2] has as its system RAW264.7. Briefly: Anti-inflammatory activity against mouse RAW264.7 cells assessed as inhibition of LPS-stimulated TNFalpha production preincubated for 30 mins followed by LPS addition and measured after 24 hrs by ELISA. In kind it is functional, cell-based. Put shortly:
(§1)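 Cells kept at 37 °C in 5% CO2 with 10% heat-inactivated FBS and 1% penicillin: RAW264.7 in DMEM, THP-1 in RPMI 1640. Cells were pretreated 30 min with compound (2.5–20 μM, from DMSO solution) or dexamethasone (5 μM, positive control), then stimulated with LPS 1 μg/mL for 24 h. Supernatant TNF-α, IL-1β and PGE2 were measured by ELISA. Mean ± SD, n = 3; one-way ANOVA with Dunnett's T3 and two-tailed t test.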
For orientation: An ELISA detects its analyte on a solid surface through an enzyme-linked reagent.

The subject of data set [3] is RAW264.7. The data set can be described thus: Anti-inflammatory activity against mouse RAW264.7 cells assessed as inhibition of LPS-stimulated IL-1beta production preincubated for 30 mins followed by LPS addition and measured after 24 hrs by ELISA. Type of data set: functional, cell-based. In outline: as §1
Data set [4] has as its system RAW264.7. The data set can be described thus: Anti-inflammatory activity against mouse RAW264.7 cells assessed as inhibition of LPS-stimulated PGE2 production preincubated for 30 mins followed by LPS addition and measured after 24 hrs by ELISA. Type of data set: functional, cell-based. In outline:
as §1

The subject of data set [5] is THP-1. Briefly: Anti-inflammatory activity against human THP1 cells assessed as inhibition of LPS-stimulated TNFalpha production preincubated for 30 mins followed by LPS addition and measured after 24 hrs by ELISA. In kind it is functional, cell-based. In outline: as §1
The subject of data set [6] is THP-1. Briefly: Anti-inflammatory activity against human THP1 cells assessed as inhibition of LPS-stimulated IL-1beta production preincubated for 30 mins followed by LPS addition and measured after 24 hrs by ELISA. In kind it is functional, cell-based. In outline:
as §1

Data set [7] has as its system THP-1. Briefly: Anti-inflammatory activity against human THP1 cells assessed as inhibition of LPS-stimulated PGE2 production preincubated for 30 mins followed by LPS addition and measured after 24 hrs by ELISA. Type of data set: functional, cell-based. In outline:
as §1

The subject of data set [8] is RAW264.7. The data set can be described thus: Anti-inflammatory activity against mouse RAW264.7 cells assessed as inhibition of LPS-stimulated TNFalpha production at 20 uM preincubated for 30 mins followed by LPS addition and measured after 24 hrs by ELISA relative to control. Type of data set: functional. In outline:
as §1

Data set [9] deals with RAW264.7. The data set can be described thus: Anti-inflammatory activity against mouse RAW264.7 cells assessed as inhibition of LPS-stimulated IL-1beta production at 20 uM preincubated for 30 mins followed by LPS addition and measured after 24 hrs by ELISA relative to control. In kind it is functional. In outline: as §1
Data set [10] concerns RAW264.7. The data set can be described thus: Anti-inflammatory activity against mouse RAW264.7 cells assessed as inhibition of LPS-stimulated PGE2 production at 20 uM preincubated for 30 mins followed by LPS addition and measured after 24 hrs by ELISA relative to control. Type of data set: functional. In outline: as §1
The subject of data set [11] is THP-1. The data set can be described thus: Anti-inflammatory activity against human THP1 cells assessed as inhibition of LPS-stimulated TNFalpha production at 20 uM preincubated for 30 mins followed by LPS addition and measured after 24 hrs by ELISA relative to control. Type of data set: functional. In outline: as §1
For data set [12], the system named is THP-1. The data set can be described thus: Anti-inflammatory activity against human THP1 cells assessed as inhibition of LPS-stimulated IL-1beta production at 20 uM preincubated for 30 mins followed by LPS addition and measured after 24 hrs by ELISA relative to control. Type of data set: functional. Put shortly:
as §1

The nature of data set [13]: Cytotoxicity against mouse RAW264.7 cells assessed as cell viability up to 20 uM by MTS assay relative to control. In kind it is cell-based. The following applies: read-out: Activity. Put shortly: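 RAW264.7 macrophages were grown in DMEM with 10% heat-inactivated FBS and 1% penicillin (37 °C, 5% CO2), detached with trypsin-EDTA and seeded in 96-well plates. At 80% confluence they were treated with compound at 2.5–20 μM (dissolved in DMSO). Viability was read by MTS following the kit instructions.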
On the technique in general: Tetrazolium assays rely on reduction of a dye to a coloured formazan, in cell work by metabolically active cells.

Each structure is given as a SMILES string. Peptide text beside a SMILES is read from it. * marks the point of attachment. Cbz = O=C(OCc1ccccc1)*

`C=C1CC[C@@H](CCO)C(C)(C)[C@H]1C/C=C1/C(=O)OC[C@@H]1O`: the IC50 (commonly the concentration needed to halve the response being measured) with RAW264.7 [1] worked out at 16200 nM.
Turning to `CC1=C(C=O)C(C)(C)[C@H](CC[C@H]2CC[C@]3(OC2)O[C@@]2(O)CC[C@]3(C)OC2(C)C)CC1`, the IC50 in the data set on RAW264.7 [1] is 80 nM. The inhibition entry in the data set with RAW264.7 [2], in the data set with RAW264.7 [3], with RAW264.7 [4], in the data set on THP-1 [5], in the data set on THP-1 [6] and with THP-1 [7] was “Dose-dependent effect” in each case. Further, the inhibition (as a rule, the share of the control response that was lost under treatment) at 20 µM is 70.9% in the data set with RAW264.7 [8]; 94.3% in the data set with RAW264.7 [9]; 92.5% in the data set with RAW264.7 [10]; 99.9% in the data set on THP-1 [11]; 99.3% in the data set on THP-1 [12]. Also, the viability in data set [13] amounted to 60%.
For `CC(C)C[C@@H](C=O)NC(=O)[C@H](CC(C)C)NC(=O)[C@H](CC(C)C)NC(=O)OCc1ccccc1` [MG-132] (Cbz-Leu-Leu-Leu-aldehyde), the IC50 with RAW264.7 [1] came out at 160 nM.

The values above are taken from ChEMBL document CHEMBL4371102, “Tricholopardins A and B, Anti-inflammatory Terpenoids from the Fruiting Bodies of Tricholoma pardinum” (J Nat Prod, 2019).
